Calls of active or inactive are those of the source. The calls are words filed in the database; no cut-off is given here.

The values below come from ChEMBL document CHEMBL4433237, “6,6'-Dihydroxythiobinupharidine as a poison of human type II topoisomerases” (Bioorg Med Chem Lett, 2019).

Test [1] is filed under the species Homo sapiens. The experiment in a line: Covalent poison activity at recombinant human topoisomerase-2alpha N- and C-terminal domain deletion mutant assessed as increase in pBR322 DNA cleavage at 50 uM using supercoiled pBR322 DNA as substrate incubated for 6 mins and measured after 30 mins by ethidium bromide staining based agarose gel electrophoresis method relative to control. A digest of the protocol: (§1)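 Enzyme is a human topoisomerase IIα catalytic core (residues 431–1193) lacking the N- and C-terminal domains. Negatively supercoiled plasmid is the substrate. Double-stranded breaks are read as linear plasmid on ethidium bromide-stained agarose gels and compared with a linear standard. Values are means ± SD of three independent experiments.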

Test [2] is filed under the species Homo sapiens. The experiment in a line: Covalent poison activity at recombinant human topoisomerase-2alpha N- and C-terminal domain deletion mutant assessed as increase in pBR322 DNA cleavage at 100 uM using supercoiled pBR322 DNA as substrate incubated for 6 mins and measured after 30 mins by ethidium bromide staining based agarose gel electrophoresis method relative to control. In outline: as §1

Test [3] addresses DNA topoisomerase 2-alpha (Homo sapiens) (UniProt P11388). Nature of the test: Covalent poison activity at recombinant human topoisomerase-2alpha expressed in Saccharomyces cerevisiae assessed as decrease in pBR322 DNA cleavage up to 1000 uM using supercoiled pBR322 DNA as substrate incubated for 6 mins and measured after 30 mins in presence of glutathione by ethidium bromide staining based agarose gel electrophoresis method relative to control.

The species named for test [4] is Homo sapiens. The experiment in a line: Covalent poison activity at recombinant human N-terminal topoisomerase-2alpha C-terminal domain deletion mutant expressed in Saccharomyces cerevisiae assessed as increase in pBR322 DNA cleavage at 0 to 1000 uM using supercoiled pBR322 DNA as substrate incubated for 6 mins and measured after 30 mins by ethidium bromide staining based agarose gel electrophoresis method relative to control. In outline: (§2)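 Plasmid cleavage with topoisomerase IIα truncations: C-terminal deletion construct keeping the N-terminal portion or catalytic core, residues 431–1193, lacking both N- and C-terminal domains. Compound at 0–1000 μM. Cleavage complexes trapped with SDS. Negatively supercoiled, nicked and linear forms resolved on ethidium bromide-stained agarose gels. Cleavage normalized to linear standards set to 100%.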

In test [5] the target is DNA topoisomerase 2-beta (Homo sapiens) (UniProt Q02880). The experiment in a line: Inhibition of recombinant human topoisomerase-2beta expressed in Saccharomyces cerevisiae assessed as increase in double-stranded DNA cleavage at 0 to 1000 uM using supercoiled pBR322 DNA as substrate incubated for 6 mins measured after 30 mins by ethidium bromide staining based agarose gel electrophoresis method relative to control. In outline:
(§3)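 Human topoisomerase IIα or IIβ with negatively supercoiled plasmid. Cleavage trapped with SDS. Supercoiled, nicked and linear forms resolved on ethidium bromide-stained agarose gels. Cleavage normalized to linear standards set to 100%. Three independent experiments.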

For test [6], the target named is DNA topoisomerase 2-alpha (Homo sapiens) (UniProt P11388). Nature of the test: Covalent poison activity at recombinant human topoisomerase-2alpha expressed in Saccharomyces cerevisiae assessed as decrease in pBR322 DNA cleavage up to 1000 uM using supercoiled pBR322 DNA as substrate incubated for 6 mins and measured after 30 mins in presence of dithiothreitol by ethidium bromide staining based agarose gel electrophoresis method relative to control.
DNA topoisomerase 2-alpha (Homo sapiens), sequence (P11388 whole entry): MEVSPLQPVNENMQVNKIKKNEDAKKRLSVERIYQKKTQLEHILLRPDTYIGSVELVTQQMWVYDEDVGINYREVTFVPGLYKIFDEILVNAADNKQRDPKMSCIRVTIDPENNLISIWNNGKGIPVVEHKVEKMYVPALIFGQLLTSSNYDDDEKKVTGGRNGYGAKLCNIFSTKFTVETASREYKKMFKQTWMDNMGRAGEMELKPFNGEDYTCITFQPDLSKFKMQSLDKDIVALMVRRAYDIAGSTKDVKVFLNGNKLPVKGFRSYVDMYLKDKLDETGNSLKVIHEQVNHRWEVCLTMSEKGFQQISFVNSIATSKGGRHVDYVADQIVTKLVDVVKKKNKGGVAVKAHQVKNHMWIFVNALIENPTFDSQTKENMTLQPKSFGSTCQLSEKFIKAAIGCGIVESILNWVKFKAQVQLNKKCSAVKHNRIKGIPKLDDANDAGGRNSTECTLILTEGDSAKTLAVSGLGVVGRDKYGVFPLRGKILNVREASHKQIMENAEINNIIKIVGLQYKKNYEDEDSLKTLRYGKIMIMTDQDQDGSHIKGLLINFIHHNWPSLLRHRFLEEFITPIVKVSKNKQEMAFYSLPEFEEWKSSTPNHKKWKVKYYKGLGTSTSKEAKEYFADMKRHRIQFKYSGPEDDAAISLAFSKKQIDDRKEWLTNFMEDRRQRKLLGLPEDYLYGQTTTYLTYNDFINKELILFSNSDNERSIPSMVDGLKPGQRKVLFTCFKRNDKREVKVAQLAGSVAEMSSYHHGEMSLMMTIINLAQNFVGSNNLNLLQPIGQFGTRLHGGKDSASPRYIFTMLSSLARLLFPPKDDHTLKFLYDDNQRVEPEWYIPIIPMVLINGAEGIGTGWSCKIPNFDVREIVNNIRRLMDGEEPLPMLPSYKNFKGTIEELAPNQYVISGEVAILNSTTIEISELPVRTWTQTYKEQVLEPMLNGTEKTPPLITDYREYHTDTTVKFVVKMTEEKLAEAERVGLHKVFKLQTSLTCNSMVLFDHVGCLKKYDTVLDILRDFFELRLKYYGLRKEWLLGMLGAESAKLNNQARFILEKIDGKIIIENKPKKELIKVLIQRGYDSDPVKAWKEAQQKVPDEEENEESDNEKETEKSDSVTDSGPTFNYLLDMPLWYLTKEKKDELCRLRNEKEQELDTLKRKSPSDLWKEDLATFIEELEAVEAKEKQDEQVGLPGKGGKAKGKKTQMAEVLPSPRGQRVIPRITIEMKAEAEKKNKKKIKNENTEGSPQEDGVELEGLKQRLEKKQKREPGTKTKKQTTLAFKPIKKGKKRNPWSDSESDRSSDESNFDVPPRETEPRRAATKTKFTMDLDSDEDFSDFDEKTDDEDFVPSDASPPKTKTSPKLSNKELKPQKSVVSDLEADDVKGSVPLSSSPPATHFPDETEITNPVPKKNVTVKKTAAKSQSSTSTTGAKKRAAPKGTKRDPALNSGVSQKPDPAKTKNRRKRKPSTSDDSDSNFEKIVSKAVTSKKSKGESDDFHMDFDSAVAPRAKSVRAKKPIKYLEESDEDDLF

For test [7] the target is unchanged. The experiment in a line: Inhibition of recombinant human topoisomerase-2alpha expressed in Saccharomyces cerevisiae assessed as increase in double-stranded DNA cleavage at 500 uM using supercoiled pBR322 DNA as substrate incubated for 6 mins measured after 30 mins in presence of EDTA by ethidium bromide staining based agarose gel electrophoresis method relative to control. In outline:
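Human topoisomerase IIα, plasmid DNA and 500 μM compound. After reaction, mixtures treated with 25 mM EDTA before SDS to remove active-site Mg2+, versus reactions stopped with SDS before EDTA. Cleavage read on ethidium bromide-stained agarose gel. Two independent experiments.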

For test [8] the target is unchanged. The experiment in a line: Poison activity at recombinant human topoisomerase-2alpha expressed in Saccharomyces cerevisiae assessed as enzyme inactivation time by measuring increase in double-stranded DNA cleavage at 500 uM using supercoiled pBR322 DNA as substrate preincubated for 120 sec followed by substrate addition incubated for 6 mins and measured after 30 mins by ethidium bromide staining based agarose gel electrophoresis method relative to control. A digest of the protocol: (§4)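 500 μM compound preincubated with topoisomerase IIα for varying times before DNA addition. Double-stranded breaks measured and expressed relative to the zero-time level set to 1.0. Three independent experiments.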

Test [9] relates to DNA. The experiment in a line: Induction of DNA cleavage in supercoiled pBR322 DNA at 500 uM incubated for 6 mins measured after 30 mins by ethidium bromide staining based agarose gel electrophoresis method relative to control. The following applies: Escherichia coli. It counts as nucleic-acid assay. A digest of the protocol:
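Control with enzyme omitted: 500 μM compound incubated with plasmid DNA alone under DNA cleavage assay conditions. Products resolved on ethidium bromide-stained agarose gel. Two independent experiments.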

Test [10] concerns the target DNA topoisomerase 2-alpha (Homo sapiens) (UniProt P11388). The experiment in a line: Poison activity at recombinant human topoisomerase-2alpha expressed in Saccharomyces cerevisiae assessed as stabilization of DNA-enzyme cleavage complex at 500 uM using supercoiled pBR322 DNA as substrate incubated for 10 mins and measured after 0 to 240 mins by ethidium bromide staining based agarose gel electrophoresis method.

The species named for test [11] is Homo sapiens. Nature of the test: Covalent poison activity at recombinant human topoisomerase-2alpha N- and C-terminal domain deletion mutant assessed as increase in pBR322 DNA cleavage at 0 to 1000 uM using supercoiled pBR322 DNA as substrate incubated for 6 mins and measured after 30 mins by ethidium bromide staining based agarose gel electrophoresis method relative to control. A digest of the protocol: as §2

For test [12], the target named is DNA topoisomerase 2-alpha (Homo sapiens) (UniProt P11388). Nature of the test: Poison activity at recombinant human topoisomerase-2alpha expressed in Saccharomyces cerevisiae assessed as increase in double-stranded DNA cleavage at 500 uM using supercoiled pBR322 DNA as substrate preincubated for 120 sec followed by substrate addition incubated for 6 mins and measured after 30 mins by ethidium bromide staining based agarose gel electrophoresis method relative to control. In outline: as §4

For test [13] the target is unchanged. Nature of the test: Covalent poison activity at recombinant human topoisomerase-2alpha expressed in Saccharomyces cerevisiae assessed as decrease in pBR322 DNA cleavage up to 1000 uM using supercoiled pBR322 DNA as substrate incubated for 6 mins and measured after 30 mins in presence of ascorbic acid by ethidium bromide staining based agarose gel electrophoresis method relative to control.

For test [14] the target is unchanged. Nature of the test: Poison activity at recombinant human topoisomerase-2alpha expressed in Saccharomyces cerevisiae assessed as rate of DNA ligation time at 0 to 500 uM incubated for 6 mins by agarose gel electrophoresis method (reference value: 12.5 sec).
The target is the same in test [15]. Nature of the test: Inhibition of recombinant human topoisomerase-2alpha expressed in Saccharomyces cerevisiae assessed as increase in double-stranded DNA cleavage at 0 to 1000 uM using supercoiled pBR322 DNA as substrate incubated for 6 mins measured after 30 mins by ethidium bromide staining based agarose gel electrophoresis method relative to control. A digest of the protocol:
as §3

DNA topoisomerase 2-beta (Homo sapiens), sequence (Q02880 whole entry): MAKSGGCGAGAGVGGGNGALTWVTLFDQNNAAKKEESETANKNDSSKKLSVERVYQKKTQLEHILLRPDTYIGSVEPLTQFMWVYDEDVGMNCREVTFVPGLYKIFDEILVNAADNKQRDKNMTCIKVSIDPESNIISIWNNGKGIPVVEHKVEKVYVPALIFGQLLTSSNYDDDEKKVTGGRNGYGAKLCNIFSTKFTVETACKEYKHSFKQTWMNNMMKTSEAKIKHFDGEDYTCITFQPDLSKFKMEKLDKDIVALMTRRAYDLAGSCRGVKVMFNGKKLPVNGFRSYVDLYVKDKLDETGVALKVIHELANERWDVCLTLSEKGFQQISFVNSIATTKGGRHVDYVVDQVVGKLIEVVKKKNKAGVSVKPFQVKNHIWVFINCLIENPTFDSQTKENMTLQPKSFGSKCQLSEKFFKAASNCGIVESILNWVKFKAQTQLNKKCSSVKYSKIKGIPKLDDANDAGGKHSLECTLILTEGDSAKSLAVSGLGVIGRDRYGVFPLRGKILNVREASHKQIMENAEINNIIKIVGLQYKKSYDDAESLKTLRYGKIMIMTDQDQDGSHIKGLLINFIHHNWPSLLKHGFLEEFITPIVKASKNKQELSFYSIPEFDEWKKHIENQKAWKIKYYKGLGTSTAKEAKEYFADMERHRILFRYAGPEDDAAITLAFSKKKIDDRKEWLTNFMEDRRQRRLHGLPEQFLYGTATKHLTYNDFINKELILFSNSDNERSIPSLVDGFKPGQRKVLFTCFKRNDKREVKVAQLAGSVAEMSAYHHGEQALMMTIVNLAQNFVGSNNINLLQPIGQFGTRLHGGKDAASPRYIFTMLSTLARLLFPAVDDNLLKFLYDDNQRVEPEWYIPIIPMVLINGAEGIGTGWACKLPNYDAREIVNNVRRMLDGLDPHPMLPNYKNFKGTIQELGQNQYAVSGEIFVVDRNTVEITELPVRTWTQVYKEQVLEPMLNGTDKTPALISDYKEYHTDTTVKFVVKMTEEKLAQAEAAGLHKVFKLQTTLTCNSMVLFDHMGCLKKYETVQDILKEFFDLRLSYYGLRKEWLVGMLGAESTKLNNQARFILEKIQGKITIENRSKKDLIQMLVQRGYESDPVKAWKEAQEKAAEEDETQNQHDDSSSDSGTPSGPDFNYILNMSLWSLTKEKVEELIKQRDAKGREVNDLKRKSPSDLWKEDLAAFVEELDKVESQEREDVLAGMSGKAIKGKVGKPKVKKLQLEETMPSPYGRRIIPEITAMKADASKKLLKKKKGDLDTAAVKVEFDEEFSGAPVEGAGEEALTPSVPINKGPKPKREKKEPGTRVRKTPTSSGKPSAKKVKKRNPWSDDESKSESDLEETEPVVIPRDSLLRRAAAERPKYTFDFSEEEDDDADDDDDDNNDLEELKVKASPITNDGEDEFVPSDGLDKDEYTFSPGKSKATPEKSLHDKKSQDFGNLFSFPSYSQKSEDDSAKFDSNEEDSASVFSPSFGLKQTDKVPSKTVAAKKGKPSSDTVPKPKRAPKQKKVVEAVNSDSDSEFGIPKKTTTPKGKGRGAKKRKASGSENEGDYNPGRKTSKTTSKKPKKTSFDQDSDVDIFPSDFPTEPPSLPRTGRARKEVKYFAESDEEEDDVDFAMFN

Turning to `COc1cc([C@@H]2c3cc4c(cc3[C@@H](O[C@@H]3O[C@@H]5CO[C@@H](C)O[C@H]5[C@H](O)[C@H]3O)[C@H]3COC(=O)[C@H]23)OCO4)cc(OC)c1O`, the result in [1] and in test [2] was Active.

What is called inhibition is the drop in the measured response relative to a control, in per cent. With `C[C@@H]1CC[C@@H](c2ccoc2)N2[C@H]1CC[C@@]1(CS[C@@]3(CC[C@H]4[C@H](C)CC[C@@H](c5ccoc5)N4[C@@H]3O)C1)[C@H]2O`, the result in [3], in test [6], in [9], in test [11] and in [13] was inactive. Besides, the result in test [4] and in test [10] was Active. The values for the fold change (FC) in test [5] and in [15] were 3 and 8, respectively. In test [7], the inhibition entry was “inactive”. Moreover, the T1/2 in test [8] is 30 s; in test [14], 11 s. Also, the inhibition in test [12] amounted to 100%.
